Compounds with a hit are over-represented: about 4.1% of the library has one in this group of screens.
SMARCA2 act – increases SMARCA2 function in MMTV reporter cells; MG213 cells, MMTV-luciferase reporter, dexamethasone, overnight; activation, % at 9.1 µM; hit rate 1% among 370,000; AID 652017; in the data active = activation above about 7.8%;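 also: 0% = vehicle wells and 100% = reference activator wells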
AHR activator – activators of human aryl hydrocarbon receptor; P35869; hit rate 2.5% among 320,000; AHR-responsive luciferase reporter cells, luminescence; activation, % at 5 µM; AID 2796; in the data active = activation above about 47%;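 also: 0% = vehicle wells and 100% = reference agonist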
Target sequence (P35869 whole entry, looked up): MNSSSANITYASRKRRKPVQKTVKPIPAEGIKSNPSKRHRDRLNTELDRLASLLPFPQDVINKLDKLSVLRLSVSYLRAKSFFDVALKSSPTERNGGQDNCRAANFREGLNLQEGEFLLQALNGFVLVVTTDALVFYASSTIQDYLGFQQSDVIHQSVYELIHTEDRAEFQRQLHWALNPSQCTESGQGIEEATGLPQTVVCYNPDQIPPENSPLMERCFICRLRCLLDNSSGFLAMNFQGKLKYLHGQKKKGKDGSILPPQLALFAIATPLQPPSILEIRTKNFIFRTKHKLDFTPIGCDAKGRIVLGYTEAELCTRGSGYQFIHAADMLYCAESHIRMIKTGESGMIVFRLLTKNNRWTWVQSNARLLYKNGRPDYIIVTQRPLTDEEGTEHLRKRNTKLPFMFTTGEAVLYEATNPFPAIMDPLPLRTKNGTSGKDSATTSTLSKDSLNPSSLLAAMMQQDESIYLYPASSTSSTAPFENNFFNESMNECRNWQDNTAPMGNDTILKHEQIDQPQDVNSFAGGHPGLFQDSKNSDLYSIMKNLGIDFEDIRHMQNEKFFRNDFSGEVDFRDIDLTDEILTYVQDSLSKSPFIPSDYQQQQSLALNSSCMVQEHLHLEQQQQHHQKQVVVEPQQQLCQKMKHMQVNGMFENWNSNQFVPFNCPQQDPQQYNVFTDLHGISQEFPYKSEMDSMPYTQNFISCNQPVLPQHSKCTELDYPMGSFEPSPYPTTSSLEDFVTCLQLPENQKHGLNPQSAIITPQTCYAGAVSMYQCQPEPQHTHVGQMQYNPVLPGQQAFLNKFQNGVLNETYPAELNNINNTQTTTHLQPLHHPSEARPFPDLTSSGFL
TbMetRS inhib – blocks T. brucei methionyl-tRNA synthetase activity; purified T. brucei MetRS, ATP depletion, Kinase-Glo luminescence; inhibition, % at 11.9 µM; hit rate 0.4% among 360,000; AID 624268;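 active = inhibition above a per-plate cutoff of the control wells' mean inhibition plus 3 SD, cut at about 5.5% in these data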;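 also: 0% = DMSO wells median and 100% = median of wells with control inhibitor compound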
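Measured by: Kinase-Glo luciferase luminescence reporting remaining unconsumed ATP. Material: purified T. brucei MetRS enzyme. Doses: 11.9 µM compound single dose, 0.9% DMSO. Medium: HEPES buffer containing pyrophosphatase, BSA, spermine, DTT. Times: 15 min preincubation, 2 h reaction, all 25 °C. Reagent: methionine, ATP and bulk E. coli tRNA.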
Efflux pump mplx – inhibitors of Candida antifungal efflux pumps expressed in yeast | S. cerevisiae Candida pump triplex, Nile Red efflux | inhibition, % at 10 µM | hit rate 0.44% among 330,000;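 active = plate passing quality check with inhibition over a set limit, or well fluorescence over plate mean plus 4 SD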;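 also: Nile Red retained in pooled yeast measured as flow cytometry median fluorescence; 0% = buffer negative control and 100% = Enniatin B positive control; higher means more Nile Red kept so more efflux inhibition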
TAG inh – triacylglycerol accumulation inhibition | hit rate 0.66% among 230,000 | AID 651582 | inhibition, % at 12.5 µM | H9c2 cells, Nile Red lipid (TAG) fluorescence; cells loaded with 200 µM oleic acid;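 active = pattern-corrected inhibition of lipid staining of at least 50% with the nuclear-stain viability signal not falling by more than 50%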;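 also: 0% = DMSO wells and 100% = triacsin C control wells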
SMARCA2 conf – confirmation of SMARCA2 (BRM) function activators | AID 652260 | activation, % at 9.1 µM | hit rate 30% among 3,500 | shares compounds with SMARCA2 act | MG213 cells, MMTV-luciferase with dexamethasone, luminescence, overnight; MG213 cells expressing E1A, Rb sequestered; DMSO wells 0%, reference activator 100%;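 active = activation above its plate's cutoff, the mean activation of tested wells plus 3 SD, cut at about 7.9% in these data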
GAL4-VP16 Luc – activates GAL4-VP16 luciferase, flagging SMARCA2 activator hits; shares compounds with SMARCA2 act; HEK293 GAL4-VP16 pG5luc reporter, luciferase luminescence; scaled: DMSO wells 0%, SAHA wells 100%; activation, % at 9.1 µM; hit rate 41% among 3,500;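 active = activation above the solvent-only control well mean plus 3 SD, averaged across control plates, cut at about 5.2% in these data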
* hit, by the source's call.

How did Fc1ccc(NCc2cn3ccccc3n2)cc1 do in these assays?
SMARCA2 act: 9.7*; AHR activator: -1; TbMetRS inhib: -1; Efflux pump mplx: 0; TAG inh: -4; SMARCA2 conf: 7; GAL4-VP16 Luc: 6.3*

Results for CN(C(=O)/C=C/c1cnc2ccccc2c1)C1CCCCC1 ?
SMARCA2 act: 9.9*; AHR activator: -4; TbMetRS inhib: -1; Efflux pump mplx: 0; TAG inh: 18; SMARCA2 conf: 12*; GAL4-VP16 Luc: 11*

Results for Cc1nc(SCC(=O)N2CCc3ccccc32)n[nH]1 ?
SMARCA2 act: 8.7*; AHR activator: -2; TbMetRS inhib: 0; Efflux pump mplx: 0; SMARCA2 conf: 8.6*; GAL4-VP16 Luc: 4

What do the screens show for `CCCC(=Nc1ccc(N)cc1)C1=C(O)C(C(=O)OC)C(C)(C)CC1=O` (stereo not drawn)?
SMARCA2 act: 8.2*; AHR activator: 0; TbMetRS inhib: 1; Efflux pump mplx: 0; SMARCA2 conf: -3; GAL4-VP16 Luc: 3

What do the screens show for `COc1ccc(CC(=O)NC2CCCCN(Cc3ccc(Cl)cc3)C2=O)cc1OC` (stereo not drawn)?
SMARCA2 act: -1

How did N#CC1(c2ccc(NC(=O)c3ccccc3F)cc2)CCCC1 do in these assays?
SMARCA2 act: 9.5*; AHR activator: 9; TbMetRS inhib: -1; Efflux pump mplx: 0; SMARCA2 conf: 9.3*; GAL4-VP16 Luc: 8.6*

How did CC(C)Cn1c(-c2csc(C(C)C)c2)n[nH]c1=S do in these assays?
SMARCA2 act: 0; AHR activator: 7; TbMetRS inhib: 1; Efflux pump mplx: 0

Results for CCN(CC)CCn1c2ccccc2c2cnc(N)c(C#N)c21 ?
SMARCA2 act: 47*; AHR activator: 6; TbMetRS inhib: -1; Efflux pump mplx: 0; TAG inh: 2; SMARCA2 conf: 71*; GAL4-VP16 Luc: -2

What do the screens show for `Nc1ccc2nc(C(F)(F)F)[nH]c2c1`?
SMARCA2 act: 0; AHR activator: 14; TbMetRS inhib: -1; Efflux pump mplx: 0; TAG inh: 3

Results for C[C@@H]1CCN(C2CC2)S(=O)(=O)c2ccc(N3CC[C@H](N(C)C)C3)cc2O1 ?
SMARCA2 act: 0

Results for O=C(NC1CCc2ccccc21)c1cc(COc2ccc(F)cc2Cl)on1 (stereo not drawn) ?
SMARCA2 act: 2; AHR activator: 2; TbMetRS inhib: 0; Efflux pump mplx: 0; TAG inh: 12

How did Cc1cnc(NC(=O)c2ccc(OCC3CCCO3)cc2)s1 (stereo not drawn) do in these assays?
SMARCA2 act: -3; AHR activator: 12; TbMetRS inhib: -1; Efflux pump mplx: 0; TAG inh: -4

Results for O=c1c2ccccc2sc2c(CO)ccc(NCCN3CCCCC3)c12 ?
SMARCA2 act: 8.6*; TbMetRS inhib: 0; TAG inh: 39; SMARCA2 conf: 29*; GAL4-VP16 Luc: -1

How did O=C(NC1CCCCN(Cc2ccc(Cl)cc2)C1=O)c1cccc2nsnc12 (stereo not drawn) do in these assays?
SMARCA2 act: -1

What do the screens show for `CC(C)(C)c1ccc(C(O)c2ncc(-c3ccc4ccccc4c3)[nH]2)cc1` (stereo not drawn)?
SMARCA2 act: -1; TbMetRS inhib: 0; TAG inh: -40

How did O=C1c2cccc(NCCNCCO)c2C(=O)c2cccc(NCCNCCO)c21 do in these assays?
SMARCA2 act: 10*; TbMetRS inhib: -1; TAG inh: 135; SMARCA2 conf: -16; GAL4-VP16 Luc: -1

What do the screens show for `N#Cc1ccsc1NC(=O)CSc1nnc(-c2ccccc2)o1`?
SMARCA2 act: 19*; AHR activator: 27; TbMetRS inhib: -1; Efflux pump mplx: 0; TAG inh: 6; SMARCA2 conf: 1; GAL4-VP16 Luc: 1

What do the screens show for `CN(C)CCNc1ncnc2c1sc1nc(N3CCCC3)c3c(c12)CC(C)(C)OC3`?
SMARCA2 act: 4; AHR activator: -1; TbMetRS inhib: 0; Efflux pump mplx: 0; TAG inh: 29

How did Cc1ccc2nc(-c3ccc(SCC(=O)N4CCc5ccccc54)nc3)[nH]c2c1 do in these assays?
SMARCA2 act: 9.1*; AHR activator: 59*; TbMetRS inhib: 1; Efflux pump mplx: -18; SMARCA2 conf: 12*; GAL4-VP16 Luc: 13*

How did COC(=O)C1=C(C)N(C)C(=NCc2ccc(C(F)(F)F)cc2)NC1c1ccc(Cl)cc1 (stereo not drawn) do in these assays?
SMARCA2 act: 1

How did C#CCNC(=O)C[C@@H]1C(=O)N(CC=C)C2=CCCCC[C@]21C(=O)OC do in these assays?
SMARCA2 act: -2

Results for CC(C)(C)C(=O)NC1CCCCN(Cc2cccc(C(F)(F)F)c2)C1=O (stereo not drawn) ?
SMARCA2 act: -3

What do the screens show for `COc1cccc(CC(NC(C)=O)C(=O)NC2CCN(c3c4c(nc5ncnn35)CCC4)CC2)c1` (stereo not drawn)?
SMARCA2 act: 8.4*; TbMetRS inhib: -1; TAG inh: 7; SMARCA2 conf: -2; GAL4-VP16 Luc: 0

What do the screens show for `O=C(NCC1CCCN1S(=O)(=O)c1cccs1)c1ccccc1F` (stereo not drawn)?
SMARCA2 act: 8.4*; AHR activator: -1; TbMetRS inhib: 1; Efflux pump mplx: 0; TAG inh: -7; SMARCA2 conf: -5; GAL4-VP16 Luc: 2

How did O=C(C(=O)N1CCC(CNS(=O)(=O)c2cccc3ccccc23)CC1)c1cccs1 do in these assays?
SMARCA2 act: -1

What do the screens show for `COC(=O)[C@]12C[C@H](CC(=O)NCC3CCCCC3)C(=O)N(CCc3ccc(OC)c(OC)c3)C1=C[C@H](COCc1ccccc1)O[C@@H]2C`?
SMARCA2 act: -1

How did COc1ccc(C(C)(O)c2nc(-c3ccc(F)cc3OC)cs2)cc1 (stereo not drawn) do in these assays?
SMARCA2 act: -3; TbMetRS inhib: 0; TAG inh: -16

Results for CCOC(=O)Nc1sc(C)nc1-c1ccccc1 ?
SMARCA2 act: 1; AHR activator: 1; TbMetRS inhib: 0; Efflux pump mplx: 0

What do the screens show for `Cc1ccc(-c2nc3n(n2)Cc2ccccc2-3)cc1`?
SMARCA2 act: 2; AHR activator: 41; TbMetRS inhib: -1; Efflux pump mplx: 0; TAG inh: 12

Results for CC(=O)Nc1cccc(-c2cccc3nccn23)c1 ?
SMARCA2 act: 11*; TbMetRS inhib: 0; TAG inh: 24; SMARCA2 conf: 8.9*; GAL4-VP16 Luc: 7.7*

How did O=C(CSc1ncn[nH]1)c1ccc2c(c1)OCO2 do in these assays?
SMARCA2 act: 8.6*; AHR activator: 5; TbMetRS inhib: -1; Efflux pump mplx: 0; SMARCA2 conf: 1; GAL4-VP16 Luc: 1

Compound activity deposited in PubChem BioAssay by several laboratories.
